# Paper PMC3326416 (Journal of the American Chemical Society, 2012)
# “And” between values parts separate entries of the source, which are not always exact repeats. Identical values can stand only once. “Also recorded” adds a separate entry of the source.
# Tests used:
# PME-1 [1] = molecular target: T1, PME-1 (Mus musculus, UniProt Q8BVQ5); assay: ABPP-SILAC in Neuro-2A cells, PME-1; type: cell-based; conditions: 100 nM, 2 h
# T1 sequence (Q8BVQ5 1-386): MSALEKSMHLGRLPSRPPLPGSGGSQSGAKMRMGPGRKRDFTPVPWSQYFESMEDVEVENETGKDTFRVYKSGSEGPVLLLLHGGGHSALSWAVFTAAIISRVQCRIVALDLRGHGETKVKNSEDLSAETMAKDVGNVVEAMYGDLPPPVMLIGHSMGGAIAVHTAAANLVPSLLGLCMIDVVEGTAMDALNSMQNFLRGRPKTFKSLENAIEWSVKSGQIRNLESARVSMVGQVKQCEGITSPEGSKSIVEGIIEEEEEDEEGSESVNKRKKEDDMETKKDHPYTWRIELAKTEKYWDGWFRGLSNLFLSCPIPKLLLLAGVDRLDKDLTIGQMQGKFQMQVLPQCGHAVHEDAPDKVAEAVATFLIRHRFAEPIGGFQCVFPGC
# In short: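 Neuro-2A cells were grown in isotopically light or heavy amino acids: light cells got DMSO, heavy cells got test compound at 100 nM for 2 h. Proteomes were labelled with FP-biotin, mixed 1:1, avidin-enriched and analysed by LC/LC-MS/MS on an LTQ-Velos Orbitrap. Activity is the heavy:light MS1 ion ratio of tryptic peptides, reported as mean ± SEM over all peptides quantified per hydrolase.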
# PME-1 [2] = conditions: acylation of active-site serine nucleophile; cited from earlier work
# ABHD10 [3] = molecular target: T2, ABHD10 (Mus musculus, UniProt Q6PE15); assay: ABPP-SILAC in BW5147-derived mouse T-cell hybridoma cells, ABHD10; type: cell-based
# T2 sequence (Q6PE15 44-297): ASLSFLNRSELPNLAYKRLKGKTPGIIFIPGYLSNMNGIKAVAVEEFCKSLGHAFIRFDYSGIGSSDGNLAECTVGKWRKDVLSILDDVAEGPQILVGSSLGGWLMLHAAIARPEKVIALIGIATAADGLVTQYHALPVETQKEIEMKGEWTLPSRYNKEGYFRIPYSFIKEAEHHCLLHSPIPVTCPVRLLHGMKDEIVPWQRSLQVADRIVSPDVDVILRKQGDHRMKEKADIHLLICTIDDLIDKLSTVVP
# In short: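 ABPP-SILAC in a second line, BW5147-derived mouse T-cell hybridoma cells. Cells were cultured in light or heavy amino acids and treated with DMSO or test compound. Proteomes were FP-biotin-labelled, combined 1:1, avidin-enriched and analysed by LC/LC-MS/MS. Serine hydrolase activity was quantified from heavy:light MS1 ratios of tryptic peptides.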
# ABHD10 [4] = molecular target: T2, ABHD10; assay: ABPP-SILAC in Neuro-2A cells, ABHD10; type: cell-based
# PME-1 [5] = molecular target: T1, PME-1; assay: Gel-based ABPP in situ in Neuro2A cells, PME-1; type: cell-based; conditions: up to 10 µM, 2 h
# In short: (§1)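 Intact Neuro-2A cells were treated with test compound at 10–0.001 µM for 2 h. Membrane and soluble proteomes were then analysed by gel-based competitive ABPP, and IC50 was derived from the gel signal. Data are mean ± SEM, n = 3/group.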
# ABHD10 [6] = molecular target: T2, ABHD10; assay: Competitive ABPP of Neuro2A proteomes; type: biochemical
# ABHD10 [7] = molecular target: T2, ABHD10; assay: Gel-based ABPP in situ in Neuro2A cells, ABHD10; type: cell-based; conditions: single treatment, 250 nM
# In short: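 Neuro-2A cells received a single in situ treatment with test compound at 250 nM. ABHD10 activity was then followed by gel-based ABPP of cell proteomes over a period of up to 6 h after treatment.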
# serine hydrolases = assay: Gel-based ABPP in situ in Neuro2A cells, off-target serine hydrolases; type: cell-based, mouse
# In short: as §1
Compound,disruption of PME-1 activity (ABPP-SILAC) (PME-1 [1]),inhibition of PME-1 in cells and mice (PME-1 [2]),inhibition of ABHD10 in second cell line (ABHD10 [3]),"inhibition of ABHD10 (ABPP-SILAC), in words (ABHD10 [4]; 100 nM, 2 h)","loss in ABHD10 activity (ABHD10 [4]; 100 nM, 2 h, ABPP-SILAC, ~40 serine hydrolase activities detected) [%]",inhibition of ABHD10 at higher concentration (ABHD10 [4]; 250 nM),inhibition of PME-1 in situ (PME-1 [5]),"selectivity for ABHD10 over ABHD6, PREP, PME-1, and other serine hydrolases (ABHD10 [6])","IC50 (ABHD10 [6]; read-out: IC50 ABHD10, in vitro)",time complete inhibition of ABHD10 was maintained (ABHD10 [7]),concentration at which off-targets are detected (serine hydrolases) [µM]
COC(=O)N1C(=O)[C@](c2ccccc2)(C2CCCC2)N1C(=O)OC [ABL127],complete and selective disruption; also recorded: selective inhibition,irreversibly inhibit,–,–,–,–,–,–,–,–,–
CCC1(c2ccc(C)cc2)C(=O)N(C(=O)OC(C)C)N1C(=O)OC(C)C (centres unmarked) [ABL303],–,–,complete and selective inhibition,selective inhibition,> 95,complete and selective inhibition,no significant inhibition,at least 40 fold,~30 nM and 30 nM,at least 6 h,≥ 1
